Experimental data taken from ChEMBL document CHEMBL3779801, “Discovery of the Selective CYP17A1 Lyase Inhibitor BMS-351 for the Treatment of Prostate Cancer” (ACS Med Chem Lett, 2016).
pIC50: −log10 of the molar value.

Columns and labels:
[1] = molecular target: T1, Steroid 17-alpha-hydroxylase/17,20 lyase (Homo sapiens, UniProt P05093); experiment: Inhibition of human CYP17A1 expressed in HEK293 cell microsomes using [3H]-pregnenolone as substrate incubated for 45 mins by scintillation proximity assay in presence of NADPH
T1 sequence (P05093 whole entry): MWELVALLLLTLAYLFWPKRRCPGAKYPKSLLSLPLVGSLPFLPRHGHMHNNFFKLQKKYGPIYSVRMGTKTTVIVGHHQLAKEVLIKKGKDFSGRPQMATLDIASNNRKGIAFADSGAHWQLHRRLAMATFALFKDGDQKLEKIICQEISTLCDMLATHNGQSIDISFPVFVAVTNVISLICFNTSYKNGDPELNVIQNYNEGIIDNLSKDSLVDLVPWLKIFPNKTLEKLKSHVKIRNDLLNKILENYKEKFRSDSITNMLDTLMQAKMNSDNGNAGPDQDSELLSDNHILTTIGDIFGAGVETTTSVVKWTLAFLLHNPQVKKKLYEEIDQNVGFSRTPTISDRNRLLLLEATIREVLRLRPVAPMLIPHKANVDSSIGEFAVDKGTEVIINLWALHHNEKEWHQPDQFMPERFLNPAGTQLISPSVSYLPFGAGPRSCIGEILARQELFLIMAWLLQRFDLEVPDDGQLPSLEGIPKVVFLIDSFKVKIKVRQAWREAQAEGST

[2] = molecular target: T2, Cytochrome P450 1A2 (Homo sapiens, UniProt P05177); experiment: Inhibition of CYP1A2 (unknown origin); format: ADME
T2 sequence (P05177 whole entry): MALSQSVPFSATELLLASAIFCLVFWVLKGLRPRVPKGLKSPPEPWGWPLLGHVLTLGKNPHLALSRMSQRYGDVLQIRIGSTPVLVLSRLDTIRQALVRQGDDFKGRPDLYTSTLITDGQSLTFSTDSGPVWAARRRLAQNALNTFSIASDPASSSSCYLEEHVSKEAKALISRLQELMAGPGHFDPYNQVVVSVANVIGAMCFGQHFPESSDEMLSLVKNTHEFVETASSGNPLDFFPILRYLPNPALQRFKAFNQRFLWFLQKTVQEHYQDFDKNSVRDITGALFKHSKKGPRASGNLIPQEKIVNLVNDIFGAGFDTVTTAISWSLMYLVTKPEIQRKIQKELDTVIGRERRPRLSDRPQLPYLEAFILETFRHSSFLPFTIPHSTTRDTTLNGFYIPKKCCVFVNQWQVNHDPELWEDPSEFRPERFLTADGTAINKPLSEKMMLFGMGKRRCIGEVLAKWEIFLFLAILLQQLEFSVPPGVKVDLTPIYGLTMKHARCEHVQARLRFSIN

[3] = Metabolic stability in mouse liver microsomes assessed as parent compound remaining at 0.5 uM incubated for 10 mins; format: ADME; conditions: read-out: Stability
Procedure, shortened: (§1)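 Compound at 0.5 μM was incubated with human, mouse or cynomolgus liver microsomes for 10 min.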

[4] = Metabolic stability in human liver microsomes assessed as parent compound remaining at 0.5 uM incubated for 10 mins; format: ADME; conditions: read-out: Stability; procedure, shortened: as §1
[5] = Metabolic stability in cynomolgus monkey liver microsomes assessed as parent compound remaining at 0.5 uM incubated for 10 mins; format: ADME, Macaca fascicularis; conditions: read-out: Stability; procedure, shortened: as §1
[6] = molecular target: T1, Steroid 17-alpha-hydroxylase/17,20 lyase; experiment: Selectivity ratio of human CYP17A1 hydroxylase activity expressed in Escherichia coli using pregnenolone substrate to human CYP17A1 lyase activity expressed in HEK293 cell microsomes using [3H]-hydroxypregnenolone substrate
Procedure, shortened: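 Hydroxylase and lyase activities were run with different enzyme preparations, so the hydroxylase/lyase ratios are estimates.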

[7] = molecular target: T3, Steroid 17-alpha-hydroxylase/17,20 lyase (Macaca fascicularis, UniProt Q2XVA1); experiment: Inhibition of CYP17A1 in cynomolgus monkey adrenal microsomes using [3H]-pregnenolone as substrate incubated for 45 mins by scintillation proximity assay in presence of NADPH; parameters: species or system Adrenal gland
T3 sequence (Q2XVA1 whole entry): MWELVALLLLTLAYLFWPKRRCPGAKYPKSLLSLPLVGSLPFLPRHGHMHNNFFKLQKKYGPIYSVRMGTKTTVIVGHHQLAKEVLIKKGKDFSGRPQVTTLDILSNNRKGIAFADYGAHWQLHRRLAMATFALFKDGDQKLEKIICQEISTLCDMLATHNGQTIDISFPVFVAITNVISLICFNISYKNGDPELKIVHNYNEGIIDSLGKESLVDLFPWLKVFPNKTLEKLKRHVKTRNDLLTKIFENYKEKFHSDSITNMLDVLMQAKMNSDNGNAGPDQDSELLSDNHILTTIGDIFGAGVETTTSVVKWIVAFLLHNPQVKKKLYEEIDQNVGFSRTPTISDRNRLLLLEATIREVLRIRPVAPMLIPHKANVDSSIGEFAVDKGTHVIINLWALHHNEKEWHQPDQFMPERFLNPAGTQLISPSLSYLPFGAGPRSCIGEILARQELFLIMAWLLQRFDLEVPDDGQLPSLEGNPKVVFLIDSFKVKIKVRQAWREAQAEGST

[8] = molecular target: T3, Steroid 17-alpha-hydroxylase/17,20 lyase; experiment: In vivo inhibition of CYP17A1 in one day castrated cynomolgus monkey assessed as reduction in testosterone level in plasma at 42 mg/kg, po bid for 24 hrs by radiometric immunoassay; format: organism-based
[9] = tested on: Cynomolgus monkey; experiment: Increase in progesterone level in one day castrated cynomolgus monkey at 42 mg/kg, po bid for 24 hrs by radiometric immunoassay; format: ADME, organism-based, Macaca fascicularis; conditions: in vivo
[10] = Inhibition of cynomolgus monkey CYP21A2 using hydroxy progesterone as substrate incubated for 120 mins by LC-MS method; parameters: species or system Macaca fascicularis
[11] = molecular target: T4, Cytochrome P450 11B1, mitochondrial (Homo sapiens, UniProt P15538); experiment: Inhibition of CYP11B1 in human H295R cells using deoxycorticosterone as substrate incubated for 48 hrs by LC-MS method; format: ADME, cell-based
T4 sequence (P15538 whole entry): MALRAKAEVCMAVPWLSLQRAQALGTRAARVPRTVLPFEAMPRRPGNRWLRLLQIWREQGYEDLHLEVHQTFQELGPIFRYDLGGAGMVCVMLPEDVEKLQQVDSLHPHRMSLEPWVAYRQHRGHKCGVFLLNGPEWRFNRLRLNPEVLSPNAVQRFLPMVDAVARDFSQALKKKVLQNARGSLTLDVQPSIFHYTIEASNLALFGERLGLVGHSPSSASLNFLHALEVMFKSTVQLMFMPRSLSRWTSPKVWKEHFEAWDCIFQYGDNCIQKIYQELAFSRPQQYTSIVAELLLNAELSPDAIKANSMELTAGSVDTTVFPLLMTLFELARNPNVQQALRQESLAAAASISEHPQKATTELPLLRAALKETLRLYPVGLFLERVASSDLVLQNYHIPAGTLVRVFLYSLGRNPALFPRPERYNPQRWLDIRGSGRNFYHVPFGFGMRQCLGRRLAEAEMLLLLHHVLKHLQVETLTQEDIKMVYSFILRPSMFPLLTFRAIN

[12] = Tmax in one day castrated cynomolgus monkey at 42 mg/kg, po bid measured after second dose administered at 8 hrs; format: ADME, organism-based, Macaca fascicularis; conditions: male, in vivo
Procedure, shortened: (§2)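 Castrated cynomolgus monkeys were studied over one day with oral BID dosing at time 0 and 8 h. Plasma levels were sampled at set time points over 1–24 h and reported as average ± standard deviation in nM, n = 4.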

[13] = molecular target: T3, Steroid 17-alpha-hydroxylase/17,20 lyase; experiment: Inhibition of CYP17A1 in cynomolgus monkey using [3H]-pregnenolone as substrate incubated for 45 mins by scintillation proximity assay in presence of NADPH
[14] = molecular target: T1, Steroid 17-alpha-hydroxylase/17,20 lyase; experiment: Inhibition of CYP17A1 in human adrenal microsomes using [3H]-pregnenolone as substrate incubated for 90 mins by scintillation proximity assay in presence of NADPH; parameters: species or system Adrenal gland
[15] = tested on: Cynomolgus monkey; experiment: Decrease in cortisol level in one day castrated cynomolgus monkey at 42 mg/kg, po bid for 24 hrs by radiometric immunoassay; format: ADME, organism-based, Macaca fascicularis; parameters: scale not given: the % may be the effect or the level left; conditions: in vivo
[16] = Tmax in one day castrated cynomolgus monkey at 42 mg/kg, po bid; format: ADME, organism-based, Macaca fascicularis; conditions: male, in vivo; procedure, shortened: as §2
[17] = Inhibition of cynomolgus monkey CYP11B1 using hydroxy progesterone as substrate incubated for 120 mins by LC-MS method; parameters: species or system Macaca fascicularis

Cc1ccncc1-c1cccc2c1cnn2-c1ccc(F)cc1
pIC50 [1]: 8.30
pIC50 [2]: 6.72
remaining at 10 min, 0.5 µM [3]: 11%
remaining at 10 min, 0.5 µM [4]: 100%

Cc1ccncc1-c1cccc2c1cnn2-c1ccccn1
pIC50 [1]: 8.70
pIC50 [2]: 6.85
remaining at 10 min, 0.5 µM [5]: 19%
remaining at 10 min, 0.5 µM [3]: 8%
remaining at 10 min, 0.5 µM [4]: 95%

Cc1ccncc1-c1cccc2c1ncn2-c1cnccn1
pIC50 [2]: 6.74
remaining at 10 min, 0.5 µM [5]: 83%
Selectivity ratio [6]: 18
remaining at 10 min, 0.5 µM [3]: 59%
remaining at 10 min, 0.5 µM [4]: 98%

Cc1ccncc1-c1cccc2c1ncn2-c1ccccn1
pIC50 [1]: 8.22
pIC50 [2]: 7.03
remaining at 10 min, 0.5 µM [5]: 100%
Selectivity ratio [6]: 8
remaining at 10 min, 0.5 µM [3]: 33%
remaining at 10 min, 0.5 µM [4]: 96%

C[C@]12CC[C@H](O)CC1=CC[C@@H]1C2CC[C@]2(C)C(c3cccnc3)=CCC12 (some centres undefined)
pIC50 [7]: 8.52
inhibition (INH) [8]: Active
Activity [9]: 1247%
pIC50 [10]: 6.83
pIC50 [11]: 6.06
Tmax [12]: 9.5 h
pIC50 [13]: 8.70
pIC50 [14]: 7.68
Activity [15]: 80%
Tmax [16]: 1 h
pIC50 [17]: 5.61

Cc1ccncc1-c1cccc2c1cnn2-c1cscn1
pIC50 [1]: 8.30
pIC50 [2]: 7.15
remaining at 10 min, 0.5 µM [3]: 12%
remaining at 10 min, 0.5 µM [4]: 62%

Cc1ccncc1-c1cccc2c1cnn2-c1ccccc1
pIC50 [1]: 8.40
pIC50 [2]: 6.92
remaining at 10 min, 0.5 µM [5]: 39%
remaining at 10 min, 0.5 µM [3]: 4%
remaining at 10 min, 0.5 µM [4]: 78%

Cc1ccncc1-c1cccc2c1cnn2-c1nccs1
pIC50 [1]: 8.40
pIC50 [2]: 7.10
remaining at 10 min, 0.5 µM [3]: 8%
remaining at 10 min, 0.5 µM [4]: 69%

Cc1ccncc1-c1cccc2c1cnn2-c1cnccn1
pIC50 [1]: 8.30
pIC50 [2]: 5.40
remaining at 10 min, 0.5 µM [5]: 53%
remaining at 10 min, 0.5 µM [3]: 7%
remaining at 10 min, 0.5 µM [4]: 72%

Cc1ccncc1-c1cccc2c1cnn2-c1cccnn1
pIC50 [1]: 8.52
pIC50 [2]: 6.57
remaining at 10 min, 0.5 µM [3]: 17%
remaining at 10 min, 0.5 µM [4]: 89%

Cc1ccncc1-c1cccc2c1ncn2-c1cscn1
pIC50 [1]: 8.10
pIC50 [2]: 6.82
remaining at 10 min, 0.5 µM [5]: 50%
remaining at 10 min, 0.5 µM [3]: 42%
remaining at 10 min, 0.5 µM [4]: 90%

Cc1ccncc1-c1cccc2c1ncn2-c1nccs1
pIC50 [1]: 8.10
pIC50 [2]: 7.12
remaining at 10 min, 0.5 µM [5]: 42%
Selectivity ratio [6]: 14
remaining at 10 min, 0.5 µM [3]: 16%
remaining at 10 min, 0.5 µM [4]: 92%
